Among the data in ChEMBL document CHEMBL2203171, “The use of small molecule probes to study spatially separated stimulus-induced signaling pathways” (Bioorg Med Chem Lett, 2012) are inhibition values, retold here.

The target of experiment [1] is T1, Inhibitor of nuclear factor kappa-B kinase subunit beta (Mus musculus) (UniProt O88351).
T1 sequence (whole entry): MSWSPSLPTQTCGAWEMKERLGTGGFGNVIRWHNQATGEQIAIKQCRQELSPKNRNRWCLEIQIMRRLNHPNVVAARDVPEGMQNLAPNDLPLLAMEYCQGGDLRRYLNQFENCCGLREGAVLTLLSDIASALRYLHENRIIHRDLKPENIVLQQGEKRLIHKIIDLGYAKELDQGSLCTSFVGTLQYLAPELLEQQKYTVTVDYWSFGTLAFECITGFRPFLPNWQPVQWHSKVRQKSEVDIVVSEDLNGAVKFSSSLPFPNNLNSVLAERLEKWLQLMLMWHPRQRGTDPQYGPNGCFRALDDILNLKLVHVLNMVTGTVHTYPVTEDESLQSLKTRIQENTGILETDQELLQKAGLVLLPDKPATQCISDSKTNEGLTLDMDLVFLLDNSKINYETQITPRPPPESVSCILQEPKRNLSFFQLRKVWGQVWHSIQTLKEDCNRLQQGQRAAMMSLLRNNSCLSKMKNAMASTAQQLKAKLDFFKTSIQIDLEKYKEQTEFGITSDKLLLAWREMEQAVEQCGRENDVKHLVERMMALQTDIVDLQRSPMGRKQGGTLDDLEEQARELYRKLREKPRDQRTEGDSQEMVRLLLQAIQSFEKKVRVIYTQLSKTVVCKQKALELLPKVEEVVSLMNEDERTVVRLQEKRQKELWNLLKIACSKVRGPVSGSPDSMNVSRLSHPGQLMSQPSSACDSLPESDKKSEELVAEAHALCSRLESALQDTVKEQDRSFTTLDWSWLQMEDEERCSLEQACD
Kind of experiment: Inhibition of IKKbeta in C57BL/6 mouse BMDM cells assessed as inhibition of TNFalpha-induced IkappaBalpha phosphorylation at 50 uM up to 90 mins by Western blot analysis. The experiment is classed as cell-based.

The target in experiment [2] is T1, Inhibitor of nuclear factor kappa-B kinase subunit beta (Mus musculus). Put plainly: Inhibition of IKKbeta in C57BL/6 mouse BMDM cells assessed as inhibition of LPS-induced phosphorylation at 25 uM after 5 mins by Western blot analysis. It counts as cell-based. In outline: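 C57BL/6 marrow-derived macrophages were cultured in 70% growth medium/30% L929-conditioned medium and refreshed 12-14 h before stimulation. Stimuli were TNF 40 ng/ml or LPS 100 ng/ml, ± compound at 25 μM from a 200x DMSO stock. Western blots tracked IKK, p38, IκBα and phospho-RelA. Results from three independent experiments were quantitated and normalized.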
(In general: A western blot detects proteins with antibodies after separation by electrophoresis.)

Experiment [3] concerns the target T2, Interleukin-1 receptor type 1 (Mus musculus) (UniProt P13504).
T2 sequence (whole entry): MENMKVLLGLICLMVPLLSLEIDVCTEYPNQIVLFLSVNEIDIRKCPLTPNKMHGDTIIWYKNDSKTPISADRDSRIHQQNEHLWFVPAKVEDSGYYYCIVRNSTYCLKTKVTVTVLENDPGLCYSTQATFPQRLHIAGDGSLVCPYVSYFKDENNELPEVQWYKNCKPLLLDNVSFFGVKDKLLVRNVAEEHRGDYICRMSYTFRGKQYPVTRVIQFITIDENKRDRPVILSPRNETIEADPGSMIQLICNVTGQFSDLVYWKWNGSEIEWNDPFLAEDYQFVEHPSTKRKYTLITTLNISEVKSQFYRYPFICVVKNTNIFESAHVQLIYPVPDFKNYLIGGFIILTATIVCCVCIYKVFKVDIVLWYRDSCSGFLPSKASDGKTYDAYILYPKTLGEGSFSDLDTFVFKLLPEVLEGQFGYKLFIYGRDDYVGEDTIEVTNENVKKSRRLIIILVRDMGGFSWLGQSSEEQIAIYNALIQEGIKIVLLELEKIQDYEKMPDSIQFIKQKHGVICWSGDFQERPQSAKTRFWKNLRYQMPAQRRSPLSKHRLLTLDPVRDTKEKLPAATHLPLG
Put plainly: Inhibition of MyD88 recruitment to IL-1R in C57BL/6 mouse BMDM cells assessed as inhibition of IL-1-induced IkappaBalpha phosphorylation up to 90 mins by Western blot analysis. It counts as cell-based. In outline:
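Bone marrow macrophages from C57BL/6 mice, grown in 70% growth medium (DMEM, 10% FBS) plus 30% L929-conditioned medium and given fresh medium 12-14 h before stimulation. Stimuli: IL-1 40 ng/ml, HKSA ~10^8 cfu/ml, pI:pC 50 μg/ml or CpG 10 μg/ml, ± compound at 10 μM (final) added from a 200x DMSO stock. IκBα and p38 profiled by immunoblot. Three independent experiments, quantitated and normalized.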

The target in experiment [4] is T3, MAP kinase p38 (Mus musculus) (UniProt P47811+O08911+Q9WUI1+Q9Z1B7). Kind of experiment: Inhibition of MAPK p38 in C57BL/6 mouse BMDM cells assessed as inhibition of LPS-induced phosphorylation at 50 uM up to 90 mins by Western blot analysis. It counts as cell-based.
In experiment [5] the target is T3, MAP kinase p38 (Mus musculus). Put plainly: Inhibition of MAPK p38 in C57BL/6 mouse BMDM cells assessed as inhibition of TNFalpha-induced phosphorylation at 50 uM up to 90 mins by Western blot analysis. The experiment is classed as cell-based.
Experiment [6] concerns the target T1, Inhibitor of nuclear factor kappa-B kinase subunit beta (Mus musculus). Put plainly: Inhibition of IKKbeta in C57BL/6 mouse BMDM cells assessed as inhibition of TNFalpha-induced IkappaBalpha phosphorylation at 25 uM by Western blot analysis.
For experiment [7] the target is unchanged. Kind of experiment: Inhibition of IKKebta in C57BL/6 mouse BMDM cells assessed as inhibition of LPS-induced IkappaBalpha phosphorylation at 25 uM by Western blot analysis.
Experiment [8] has the same target. Kind of experiment: Inhibition of IKKbeta in C57BL/6 mouse BMDM cells assessed as inhibition of LPS-induced MCP1 […] at 25 uM by Northern blot analysis. It counts as cell-based.
Experiment [9] shares this target. Put plainly: Inhibition of IKKbeta in C57BL/6 mouse BMDM cells assessed as inhibition of TNFalpha-induced MCP1 […] at 25 uM by Northern blot analysis. The experiment is classed as cell-based.
In experiment [10] the target is Toll-like receptor 4 (Homo sapiens) (UniProt O00206). Put plainly: Inhibition of MyD88 recruitment to TLR4 cytoplasmic domain expressed in CHO cells at 25 to 50 uM incubated for 30 mins prior to CCf2/AM loading measured after 1 hr by beta-lactamase complementation assay. It counts as cell-based. An outline of the steps: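 CHO cells co-expressing TLR4- and MyD88-β-lactamase fragment fusions, or empty-vector controls, were plated for 24 h and then treated 30 min with compound at 25 or 50 μM. Cells were loaded with 1 μM CCF2/AM for 1 h at room temperature and imaged by fluorescence microscopy (405 nm excitation, 435 nm long-pass emission). Read-out: percent of blue (β-lactamase-positive) cells.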

SMILES strings stand for the structures. Activity calls are given as the source filed them. The calls are words filed in the database; no cut-off is given here.

Sequence of Toll-like receptor 4 (Homo sapiens) (O00206 whole entry, the tested form may be a part): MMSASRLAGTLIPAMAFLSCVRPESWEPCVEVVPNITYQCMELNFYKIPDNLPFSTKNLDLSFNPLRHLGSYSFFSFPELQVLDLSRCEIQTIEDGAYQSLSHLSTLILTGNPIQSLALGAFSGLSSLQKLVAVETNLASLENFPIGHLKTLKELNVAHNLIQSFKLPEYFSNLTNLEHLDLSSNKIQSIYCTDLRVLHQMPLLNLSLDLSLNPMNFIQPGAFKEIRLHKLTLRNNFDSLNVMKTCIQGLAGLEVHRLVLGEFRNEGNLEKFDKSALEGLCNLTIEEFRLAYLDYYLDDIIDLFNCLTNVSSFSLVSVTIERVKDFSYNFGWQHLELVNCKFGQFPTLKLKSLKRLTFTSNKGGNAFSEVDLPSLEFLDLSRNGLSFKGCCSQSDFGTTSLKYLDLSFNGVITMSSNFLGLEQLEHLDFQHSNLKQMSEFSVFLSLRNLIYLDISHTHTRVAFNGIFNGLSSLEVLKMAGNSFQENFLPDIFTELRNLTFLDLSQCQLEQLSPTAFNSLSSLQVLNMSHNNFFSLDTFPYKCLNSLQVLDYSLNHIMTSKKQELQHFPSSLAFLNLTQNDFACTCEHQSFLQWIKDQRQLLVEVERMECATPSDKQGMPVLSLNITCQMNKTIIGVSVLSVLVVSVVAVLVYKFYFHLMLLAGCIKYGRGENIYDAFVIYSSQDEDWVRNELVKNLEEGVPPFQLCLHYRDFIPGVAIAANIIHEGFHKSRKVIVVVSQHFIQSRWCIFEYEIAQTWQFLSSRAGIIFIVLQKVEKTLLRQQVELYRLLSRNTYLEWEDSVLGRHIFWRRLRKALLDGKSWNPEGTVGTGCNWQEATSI

For the compound `O=C(CCCCCN1C(=O)C=CC1=O)Oc1ccc2cc(C(C(=O)NCc3ccccc3)N(C(=O)Cc3ccc4c(c3)OCO4)C3CC3)ccc2c1` (stereo not given), the inhibition entry in experiment [1], in experiment [4], in [5], in experiment [6], in [9] and in [10] was “inactive” throughout. Also, the inhibition entry in [2], in [3], in experiment [7] and in [8] was “Active” in each case.
